Assay results from the RNAGym collection of RNA variant scans (doi:10.1126/science.aae0568).
This sample holds only a part of the variants without activity.

B1: tRNA (parent)
chain: GUUCCGUUGGCGUAAUGGUAACGCGUCUCCCUCCUAAGGAGAAGACUGCGGGUUCGAGUCCCGUACGGAACG

Variants of: B1
Assay: yeast fitness relative to wild type (ratio to wild type); higher = fitter; tRNA-Arg(CCU), competitive growth, 37 C, YPD
Outline: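 Gene amplicons from the start population and from each of six end populations were read by 100-nucleotide paired-end sequencing. Those end populations came from pooled Saccharomyces cerevisiae strains carrying tRNA-Arg(CCU) gene variants at the native locus, competed in YPD at 37°C for 24 hours. Fitness relative to wild type was worked out from changes in genotype frequencies. Genotypes needed ≥ 100 starting reads, and estimates < 0.5 were set to 0.5.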

Row | Variant | yeast fitness
1 | GUUCCAUUGGCGUAAUGGUAACGCGUUUCCCUCCUAAGGAGUAGACUGCGGGUUCGAGUCCUGUACGGAACG [G6A C27U A42U C62U] | ≤ 0.5
2 | GUUCCAUUGGCGUAAUGGUAACGCGUUUACCUCCUAAGGAGAAGACUGCGGGUUCGACUCCCGUACGGAACG [G6A C27U C29A G58C] | ≤ 0.5
3 | GUUCCAUUGGCGUAAUGGUAACGCGUUUCUCUCCUAAGGAGAAGACUGCGGGUUCGAGUCCCGUACGGAACG [G6A C27U C30U] | 0.596
4 | GUUCCAUUGGCGUAAUGGUAACGCGUUUCCGUCCUAAGGAGACGACUGGGGCUUCGAGACCCGUACGGAACG [G6A C27U C31G A43C C49G G52C U59A] | ≤ 0.5
5 | GUUCCAUUGGCGUAAUGGUAACGCGUCUAGCUCCUAAGGAGAAGACUGCGGGUUCGAGUCUCGUACGGAGCG [G6A C29A C30G C61U A70G] | ≤ 0.5
6 | GUUCCAUUGGCGUAAUGGUAACGCGUCUACCUCCUAAGGAGAAGACUGCGGGUUCGAGUCCAGUACGGAACG [G6A C29A C62A] | ≤ 0.5
7 | GUUCCAUUGGCGUAAUGGUAACGCGUCUGCCUCCUAUGGAGAAGACUGCGGGUUCCAGUCCCGUACCGAACG [G6A C29G A37U G56C G67C] | ≤ 0.5
8 | GUUCCAUUGGCGUAAUGGUAACGCGUCUGACUCCUAAGGAGAAGACUGCGGGUUCGAGUCCCGGACGGCACG [G6A C29G C30A U64G A69C] | ≤ 0.5
9 | GUUCCAUUGGCGUAAUGGUAACGCGUCUGCCUCCUAAGGAGAAGACCGCGGGUUCGAGACCCGUACGGAACG [G6A C29G U47C U59A] | ≤ 0.5
10 | GUUCCAUUGGCGUAAUGGUAACGCGUCUUCCUCCUAAGGAGACGAUUGCGGGUUCGAGUCCCGUACGGAACG [G6A C29U A43C C46U] | 0.623
11 | GUUCCAUUGGCGUAAUGGUAACGCGUCUUCCUCCUAAGGAGACGAUUGUGGGUUCCAGUCCCGUACGGAACG [G6A C29U A43C C46U C49U G56C] | ≤ 0.5
12 | GUUCCAUUGGCGUAAUGGUAACGCGUCUUCCUCCUAAGGAGAAGACUGCGGGUUCGGGCCCUGUACGGAACG [G6A C29U A57G U59C C62U] | ≤ 0.5
13 | GUUCCAUUGGCGUAAUGGUAACGCGUCUUCAUCUUAAGGAGAAGACUGCGGGUUCAAGUCCCGUACGGAACG [G6A C29U C31A C34U G56A] | ≤ 0.5
14 | GUUCCAUUGGCGUAAUGGUAACGCGUCUUCCUGCUAAGGAGAAGACUGCGGGUUCGAGUCCCGUACAGAACG [G6A C29U C33G G67A] | ≤ 0.5
15 | GUUCCAUUGGCGUAAUGGUAACGCGUCUUCCUCCUAAGGAGAAGACAGCGAGUUCGGGUCCCGUACGGAACG [G6A C29U U47A G51A A57G] | ≤ 0.5
16 | GUUCCAUUGGCGUAAUGGUAACGCGUCUCACUCCUAAGGAGAAGACUGCGGGUUCGAGUCCCGUACGGAACG [G6A C30A] | 0.845
17 | GUUCCAUUGGCGUAAUGGUAACGCGUCUCAUUCCUAAGGAGAAGCCUGCGGGUUGGAGUCCCGUACGGAACG [G6A C30A C31U A45C C55G] | ≤ 0.5
18 | GUUCCAUUGGCGUAAUGGUAACGCGUCUCGCUCCUAAGGAGAAGACUGCGGGUUCGCCUCCCGUACGGAACG [G6A C30G A57C G58C] | ≤ 0.5
19 | GUUCCAUUGGCGUAAUGGUAACGCGUCUCGCUCCUAAGGAGAAGACUGCGGGUUCGAGUGCCGUACGAAACG [G6A C30G C60G G68A] | ≤ 0.5

Row | Variant | yeast fitness
20 | GUUCCAUUGGCGUAAUGGUAACGCGUCUCUCUCCUAAGGAGAAGACUGCGGGUUCGAGUCCCGUACGGAACG [G6A C30U] | 0.742
21 | GUUCCAUUGGCGUAAUGGUAACGCGUCUCUCUCCUAAGGAGCAGACUCCGGGUUCGAGUCCCGUACGGAACG [G6A C30U A42C G48C] | ≤ 0.5
22 | GUUCCAUUGGCGUAAUGGUAACGCGUCUCUCUUCUAAGGAGAAGAUUGCGGGUUCGAGUCCCGUACGGAACG [G6A C30U C33U C46U] | ≤ 0.5
23 | GUUCCAUUGGCGUAAUGGUAACGCGUCUCUCUCCUAAGGAGAAGACUGAGGGUUCGAGUCCCGUACGGAACG [G6A C30U C49A] | ≤ 0.5
24 | GUUCCAUUGGCGUAAUGGUAACGCGUCUCUCUCCUAAGGAGAAGACUGCGGGUUCGAGUCCAGUACGGAACG [G6A C30U C62A] | ≤ 0.5
25 | GUUCCAUUGGCGUAAUGGUAACGCGUCUCUCUCCUAAGGAGAAGACUGCGGGUUCGAGUCCCAUACAGAACG [G6A C30U G63A G67A] | ≤ 0.5
26 | GUUCCAUUGGCGUAAUGGUAACGCGUCUCUCUCCUAAGGAGAAGACUGCGGGUUCGAGUCCCGUACAGAACG [G6A C30U G67A] | 0.586
27 | GUUCCAUUGGCGUAAUGGUAACGCGUCUCUCUCCAAGCGAGAAGACAGCGGGUUCGAGUCCCGUACGGAACG [G6A C30U U35A A37G G38C U47A] | ≤ 0.5
28 | GUUCCAUUGGCGUAAUGGUAACGCGUCUCCAUCCUAAGGAGAAGACUGCGGGUUCGAGUCCCGUACGGAACG [G6A C31A] | 0.819
29 | GUUCCAUUGGCGUAAUGGUAACGCGUCUCCAUCCUAAGGAGAAGACUGCGGGUUCGAGUCCCGUACGGUACG [G6A C31A A69U] | 0.506
30 | GUUCCAUUGGCGUAAUGGUAACGCGUCUCCAUCCUAAGGAGAAGACUGCGGGUUGGAGUCCCGUAAGGAACG [G6A C31A C55G C66A] | ≤ 0.5
31 | GUUCCAUUGGCGUAAUGGUAACGCGUCUCCAUCCUAAGGAAAAGUCUGCGGGUUCGACUCCCGUACGGAACG [G6A C31A G41A A45U G58C] | ≤ 0.5
32 | GUUCCAUUGGCGUAAUGGUAACGCGUCUCCAUCCUAAGGAGAAGACUGCGGGUUCGAGUCCCGUACGAAACG [G6A C31A G68A] | ≤ 0.5
33 | GUUCCAUUGGCGUAAUGGUAACGCGUCUCCAUCCUAAGGAGAAGACCGCGGGUUCGAGUCCCGUACAGAACG [G6A C31A U47C G67A] | ≤ 0.5
34 | GUUCCAUUGGCGUAAUGGUAACGCGUCUCCAUCCUAAGGAGAAGACGGCGGGUUCGAGUCCAGUACGGAACG [G6A C31A U47G C62A] | ≤ 0.5
35 | GUUCCAUUGGCGUAAUGGUAACGCGUCUCCAUCCUAAGGAGAAGACUGCGGGUUCGAGCCCCGUACGGAUCG [G6A C31A U59C A70U] | ≤ 0.5
36 | GUUCCAUUGGCGUAAUGGUAACGCGUCUCCGUCCUAAGGAGAAGACUGCGGGUUCGAGUCCCGUACGGAACG [G6A C31G] | 0.975
37 | GUUCCAUUGGCGUAAUGGUAACGCGUCUCCGUCCUAAGGAGACGACUGAGGGUCCGAGUCCCGUACGGAACG [G6A C31G A43C C49A U54C] | ≤ 0.5
38 | GUUCCAUUGGCGUAAUGGUAACGCGUCUCCGUCCUAAGGAGACGACUGAGGGUCCGAGUGCCGUACGGAACG [G6A C31G A43C C49A U54C C60G] | ≤ 0.5
